# Only some compounds are listed: those with a hit (about 3.5% of all), similar ones and a draw of the others.
# FXIIa inh = human FXIIa protease inhibitors, primary screen, biochemical, 1536-well | Coagulation factor XII (Homo sapiens), P00748 | purified FXIIa, Boc-QGR-AMC fluorogenic substrate, 2 h | inhibition, % at 5 µM | hit rate 0.3% among 220,000 | AID 800, 2007; in the data active means inhibition above about 40%;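 further: 0% = enzyme with no compound and 100% = blank without enzyme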
# FXIa inh 1536 = human FXIa protease inhibitors, primary screen, biochemical, 1536-well. purified FXIa, Boc-Glu-Ala-Arg-AMC fluorogenic substrate. Coagulation factor XI (Homo sapiens), P03951. inhibition, % at 5 µM. hit rate 0.14% among 220,000. AID 798, 2007;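 active means inhibition of at least 40%; inactive means inhibition below 40%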;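 further: fluorescence of freed AMC excited at 355 nm; 0% = enzyme without compound and 100% = no enzyme blank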
# KLK5 inh = human KLK5 protease inhibitors, primary screen, biochemical, 1536-well; hit rate 0.59% among 210,000; recombinant hK5, fluorogenic AMC substrate cleavage; inhibition, % at 5 µM; Kallikrein-5 (Homo sapiens), Q9Y337;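 active means inhibition of 40% or more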;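 further: 0% = enzyme controls without compound and 100% = no-enzyme blanks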
# Target sequence (Q9Y337 67-293 limits assumed): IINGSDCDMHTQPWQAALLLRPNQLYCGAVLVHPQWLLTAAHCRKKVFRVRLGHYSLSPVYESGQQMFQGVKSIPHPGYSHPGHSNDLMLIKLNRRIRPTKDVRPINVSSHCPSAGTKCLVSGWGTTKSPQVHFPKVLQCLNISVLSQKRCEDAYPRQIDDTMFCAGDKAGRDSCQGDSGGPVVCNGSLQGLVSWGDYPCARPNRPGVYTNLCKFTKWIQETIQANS
# STAT3 activator = IL-6 driven STAT3 reporter potentiators, primary screen, U3A cells, luciferase, luminescence, MLSCN library. IL-6 STAT3-luciferase reporter; 100% = signal with IL-6 EC80 alone. activation (% of control), % at 5.6 µM. hit rate 0.91% among 190,000;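 active means activation above the screen-wide mean of compound activation plus 3 SD, cut at about 130% in these data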;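 further: 0% = background luminescence of wells with medium and substrate only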
#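 Material: human STAT1-deficient U3A cells with stable STAT3-luciferase reporter / Probe or stimulus: IL-6 stimulus at 33 ng/mL final / Schedule: 1 h compound pre-exposure, 6 h IL-6 stimulation, 37 °C / Technique: luminescence / Read-out basis: percent of IL-6-only median luminescence / Control set: IL-6-only high control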
# Thrombin inh = human alpha-thrombin inhibitors, primary screen, counter-screen for coagulation protease inhibitor project, biochemical, 1536-well, fluorogenic AMC substrate. Boc-VPR-AMC fluorogenic substrate cleavage. hit rate 0.26% among 220,000. inhibition, % at 5 µM. Prothrombin (Homo sapiens), P00734. AID 1046, 2008;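 active means inhibition at or above 40%; inactive means inhibition below 40%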;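 further: 0% = enzyme with no compound and 100% = wells without enzyme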
#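 Material: Human alpha-thrombin protein | Buffer or medium: pH 7.5 Tris-saline with Tween 20 | Reagent: Boc-VPR-AMC substrate, 15 µM final | Schedule: Reaction at ambient temperature | Detection: AMC fluorescence at 355 nm excitation and 460 nm emission | Evaluation: Percent inhibition scaled between no-compound controls and no-enzyme blanks | Controls: no-compound enzyme wells and no-enzyme blanks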
# AHR activator = AHR activators, primary screen, cell-based, luminescence, luciferase reporter, human | Aryl hydrocarbon receptor (Homo sapiens), P35869 | AHR-responsive luciferase reporter cells | activation, % at 5 µM | hit rate 2.5% among 320,000 | AID 2796, 2010; in the data active means activation above about 47%;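 further: 0% = vehicle wells and 100% = reference agonist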
# Active calls of the source: *; . = no result given.
SMILES,FXIIa inh,FXIa inh 1536,KLK5 inh,STAT3 activator,Thrombin inh,AHR activator
CCOC(=O)N1CCN(C(=O)COC(=O)C2CCN(S(=O)(=O)c3c(Cl)cccc3Cl)CC2)CC1,.,.,.,.,.,-1.0
CCOc1ccc(N2CC(C(=O)Nc3ncccc3C)CC2=O)cc1 (stereo unspecified),5.0,-11.7,1.6,94.0,-5.1,-1.6
COc1ccccc1-c1nc(=S)c(C(C)=O)c(C)[nH]1,5.3,-1.8,4.2,.,-1.4,54.0*
COc1cc2[nH]c(=S)n(CCN3CCOCC3)c(=O)c2cc1OC,-12.3,8.4,103.8*,98.7,13.0,5.0
COc1cccc(CNc2ccc3c(c2)ncn3C(C)C)c1OC,36.7,6.6,58.0*,121.0,30.0,45.5
C/C(=N\NC(=S)NC1CCCCC1)c1cccc(C(F)(F)F)c1,1.6,-4.6,-2.6,.,-6.7,3.7
O=C(O)c1ccc(N/C(=N\S(=O)(=O)c2ccc(Cl)cc2)c2ccccc2)cc1,63.5*,44.0*,19.5,.,15.5,0.1
CCOC(=O)CSc1nnc(CNC(=O)c2ccc(S(=O)(=O)N3CCCC3)cc2)n1C,3.6,3.0,47.9*,98.7,48.2*,1.6
C=CCn1cc(C(=O)NCc2cccnc2)c(=O)c2cc(S(=O)(=O)N(CC)CC)ccc21,15.2,6.6,-12.8,102.8,2.2,7.9
CCOc1ccc(Nc2nc3cc(S(=O)(=O)CC)ccc3o2)cc1,-1.4,-5.0,-6.5,.,-2.8,63.9*
CSc1ccccc1C(=O)NC(C)c1ccc(-n2ccnc2)cc1 (stereo unspecified),.,.,.,.,.,67.1*
Cc1cc(N)n2ncc(-c3ccccc3)c2n1,-6.2,-10.6,-22.0,121.6,-8.8,61.2*
Cc1ccc2nc(/C(C#N)=C/c3ccc(O)c(O)c3)[nH]c2c1,.,.,.,.,.,61.6*
Nc1ccccc1-c1nnc(-c2ccc(-c3ccccc3)cc2)o1,-3.4,-6.6,-22.5,109.7,-2.2,75.8*
COc1cn(-c2ccccc2)nc1C(=O)Nc1ccc(C)cc1Cl,.,.,.,.,.,5.0
CC1(C)CC(=O)c2cnc(NC(=O)Cc3ccc(Cl)cc3)nc2C1,2.4,0.6,85.6*,105.5,36.4,2.4
Cc1[nH]nc(-c2ccc(OCc3cnn(-c4ccccc4)c3)cc2O)c1Oc1ccccc1F,15.1,-3.5,-13.1,106.7,-2.0,49.9*
c1ccc(-c2nc3ccccc3o2)nc1,15.1,4.6,-9.2,98.1,2.2,20.8
Cc1ccc(NC(=O)c2sc(N)nc2C)cc1,.,.,.,.,.,61.5*
CCCCCc1c(O)nc(SCC(=O)O)[nH]c1=O,.,.,.,105.0,.,.
CC(C)(CNC(=O)/C=C/c1ccc(F)cc1)CNC(=O)/C=C/c1ccc(F)cc1,4.5,4.4,-6.1,95.5,-0.5,5.1
O=C(CN(Cc1ccccc1)C(=O)CCl)c1cccc(Br)c1,.,.,.,.,.,5.1
COc1ccc(N=Cc2oc3ccc4ccccc4c3c2O)cc1,10.3,6.0,2.6,134.2*,2.2,57.9*
O=C(Cn1c(/C=C/c2ccccc2)nc2ccccc21)Nc1ccc(F)cc1,40.3*,20.6,15.9,106.1,10.0,12.7
Cc1ccc2cc(CN(CCO)Cc3nnnn3Cc3ccc(F)cc3)c(=O)[nH]c2c1,-17.2,-13.4,-14.3,99.0,-6.1,2.5
SMILES,FXIIa inh,FXIa inh 1536,KLK5 inh,STAT3 activator,Thrombin inh,AHR activator
O=C(Nc1cccs1)Nc1ccccc1Br,7.6,-2.5,.,91.7,-8.0,57.5*
O=C1N2CCCc3cccc(c32)C12Nc1ccccc1S2 (stereo unspecified),4.5,-3.9,-10.0,135.2*,-2.6,.
COc1ccc(N2CCN(C(=O)CSc3nnc4c5cc(C)ccc5n(C)c4n3)CC2)cc1,29.1,17.6,-13.1,121.1,1.3,34.3
CC(=O)Nc1nc(C)c(-c2csc(Nc3cccc([N+](=O)[O-])c3)n2)s1,4.6,-0.1,5.2,75.0,1.1,-6.2
Cc1ccccc1/C=N/NC(=O)c1cccnc1,.,.,.,.,.,40.3
CCOc1ccc(/C=N/NC(=O)c2c(C)n(C)c3ccc(OC)cc23)cc1,8.6,4.6,-13.3,94.7,-2.3,11.1
COc1ccc(C(=O)Nc2nc3ccccc3c(=O)[nH]2)cc1,9.1,-13.3,9.1,77.2,-3.3,73.6*
O=C(NCCc1ccccc1)c1nc2c(nnn2Cc2ccccc2Cl)c(=O)[nH]1,7.0,1.1,-23.1,133.1*,-2.5,0.0
Cc1csc(=O)n1CC(=O)Nc1ccc(Cl)cc1F,.,.,.,.,.,-0.3
Oc1ccc(/C=N/N2CCN(C3c4ccccc4-c4ccccc43)CC2)c(O)c1,25.9,47.7*,-1.8,118.5,21.7,18.3
Cn1c(=N)n(CC(=O)c2ccccc2)c2ccccc21,8.1,3.2,4.8,.,0.9,39.6
CC(C)CCNS(=O)(=O)c1ccc(-c2ccc(S(=O)(=O)NCCC(C)C)cc2)cc1,4.6,4.6,-35.3,89.6,-11.6,-1.2
COc1ccc(C(=O)Nc2ccc3[nH]ccc3c2)cc1,.,.,.,.,.,-7.2
COC(=O)c1cc2occc2n1CC(=O)Nc1cc(OC)cc(OC)c1,26.6,2.4,62.2*,104.2,18.0,1.8
CSc1nc2ccccc2n1CC(=O)Nc1ccccc1,26.1,10.9,19.5,98.4,9.6,0.2
Cc1ccc2nc(/C(C#N)=C/c3cn[nH]c3-c3ccc(F)cc3)[nH]c2c1,13.2,12.5,2.0,92.7,-4.1,76.5*
CCOc1ccc(NC(=O)c2cc(S(=O)(=O)N3CCCCC3)c[nH]2)cc1,.,.,.,.,.,48.0*
CCc1ccccc1NC(=O)NCc1ccc2c(c1)OCO2,.,.,.,.,.,68.4*
Cc1ccc2[nH]c3c(N4CCN(Cc5ccccc5)CC4)ncnc3c2c1,2.7,-4.5,8.0,79.1,-6.8,65.1*
COc1ccc(NC(=O)Cn2cnc3c(oc4nc5c(cc43)COC(C)(C)C5)c2=O)cc1,8.0,1.6,-1.9,.,-1.5,0.3
COc1ccc(-c2nc(-c3ccccc3)c(-c3cccs3)[nH]2)cc1OC,21.4,3.9,-32.6,102.0,-9.9,81.3*
Cc1cc(C(=O)NNC(=O)c2ccc(NC(=O)CC#N)cc2)c(C)o1,.,.,.,.,.,0.0
COC(=O)c1ccc(NC(=O)COc2ccc(S(=O)(=O)NC(C)C)cc2)cc1,15.8,1.3,51.8*,87.5,11.0,1.1
CSc1nc(-c2ccccc2)[nH]c(=S)c1C(C)=O,15.8,4.0,7.0,132.9*,4.5,20.2
Cn1c2ccccc2c2nnc(SCC(=O)NC3CCCC3)nc21,.,.,.,.,.,-0.6
COc1ccccc1Nc1nc(N)nc(CN2CCOCC2)n1,5.5,5.1,-9.4,105.5,-3.3,14.0

# High-throughput results: PubChem BioAssay, several laboratories
